The target of test [1] is Eukaryotic translation initiation factor 6 (Homo sapiens) (UniProt P56537). The test can be described thus: Binding affinity to EIF6 in human NCI-H23 cells at 1 uM by mass spectrometry based pull down assay. The format is cell-based.
The target of test [2] is T1, 80S Ribosome (Homo sapiens) (UniProt P08865+P42677+P62753+P15880+P23396+P61247+P62701+P22090+P46782+P62081+P62241+P46781+P46783+P62280+P25398+P62277+P62263+P62841+P62244+P62249+P08708+P62269+P39019+P60866+P63220+P62266+P62847+P62851+P62854+P62979+P62857+P62273+P62861+P39023+P36578+P46777+Q02878+P18124+P62424+P62917+P32969+P27635+P62906+P62913+P30050+P26373+P40429+P50914+P61313+P18621+Q07020+Q02543+P84098+P46778+P35268+P62829+P62750+P83731+P61254+P61353+P46776+P46779+P47914+P62888+P62899+P62910+P49207+P42766+P18077+Q9Y3U8+P83881+P61927+P61513+P63173+P62891+P62945+P05388+P05386). Description: Binding affinity to RPS26 in human NCI-H23 cells at 1 uM by mass spectrometry based pull down assay. The format is cell-based.

For test [3], the target named is Multifunctional methyltransferase subunit TRM112-like protein (Homo sapiens) (UniProt Q9UI30). Description: Binding affinity to TRMT112 in human NCI-H23 cells at 1 uM by mass spectrometry based pull down assay. The format is cell-based.
Chain of Multifunctional methyltransferase subunit TRM112-like protein (Homo sapiens) (Q9UI30 whole entry): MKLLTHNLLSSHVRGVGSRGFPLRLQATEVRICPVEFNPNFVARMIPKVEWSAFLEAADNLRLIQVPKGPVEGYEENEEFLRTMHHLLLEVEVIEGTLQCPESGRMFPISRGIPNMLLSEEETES
Test [4] addresses Serine/threonine-protein phosphatase PP1-alpha catalytic subunit (Homo sapiens) (UniProt P62136). The test can be described thus: Binding affinity to PPP1CA in human NCI-H23 cells at 1 uM by mass spectrometry based pull down assay. The format is cell-based.
Test [5] deals with T1, 80S Ribosome (Homo sapiens). Description: Binding affinity to RPL17 in human NCI-H23 cells at 1 uM by mass spectrometry based pull down assay. The format is cell-based.
The target in test [6] is Cancer-related nucleoside-triphosphatase (Homo sapiens) (UniProt Q9BSD7). Description: Binding affinity to NTPCR in human NCI-H23 cells at 1 uM by mass spectrometry based pull down assay. The format is cell-based.
Test [7] concerns the target Thymidylate kinase (Homo sapiens) (UniProt P23919). Description: Binding affinity to DTYMK in human NCI-H358 cells at 1 uM by mass spectrometry based pull down assay. The format is cell-based.
In test [8] the target is T1, 80S Ribosome (Homo sapiens). The test can be described thus: Binding affinity to RPS23 in human NCI-H358 cells at 1 uM by mass spectrometry based pull down assay. The format is cell-based.
Test [9] addresses Glucose-6-phosphate isomerase (Homo sapiens) (UniProt P06744). The test can be described thus: Binding affinity to GPI in human NCI-H358 cells at 1 uM by mass spectrometry based pull down assay. The format is cell-based.
Test [10] has as its target Importin subunit beta-1 (Homo sapiens) (UniProt Q14974). The test can be described thus: Binding affinity to KPNB1 in human NCI-H358 cells at 1 uM by mass spectrometry based pull down assay. The format is cell-based.
The target of the next test is Agrin (Homo sapiens) (UniProt O00468). The test can be described thus: Binding affinity to AGRN in human NCI-H358 cells at 1 uM by mass spectrometry based pull down assay. The format is cell-based. An outline of the steps:
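NCI-H23 or NCI-H358 cells were grown and lysed. Lysates were incubated overnight at 4 °C with 1 μM biotinylated covalent probe or DMSO, then pulled down on streptavidin beads. Proteins were run on polyacrylamide gels and stained with Coomassie. Bands were excised, digested and identified by mass spectrometry.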

In test [11] the target is Serine/threonine-protein kinase Nek1 (Homo sapiens) (UniProt Q96PY6). Description: Inhibition of NEK1 in human SKCO1 cells at 1 uM after 4 hrs using biotin labeled DIKSQNIFLTK probe by mass-spectrometric analysis relative to control. The format is cell-based.
The target of test [12] is Macrophage-stimulating protein receptor (Homo sapiens) (UniProt Q04912). Description: Inhibition of RON in human SKCO1 cells at 1 uM after 4 hrs using biotin labeled IQCAIKSLSR probe by mass-spectrometric analysis relative to control. The format is cell-based.
Chain of Macrophage-stimulating protein receptor (Homo sapiens) (Q04912 25-304 limits assumed): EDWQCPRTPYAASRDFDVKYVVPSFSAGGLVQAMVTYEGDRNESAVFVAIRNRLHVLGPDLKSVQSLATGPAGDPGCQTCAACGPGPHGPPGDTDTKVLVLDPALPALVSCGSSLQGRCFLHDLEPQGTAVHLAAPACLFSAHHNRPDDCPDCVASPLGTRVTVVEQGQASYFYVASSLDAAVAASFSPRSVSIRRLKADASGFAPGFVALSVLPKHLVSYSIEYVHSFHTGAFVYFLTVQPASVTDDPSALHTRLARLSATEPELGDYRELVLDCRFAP
Chain of Macrophage-stimulating protein receptor (Homo sapiens) (Q04912 310-1400 limits assumed): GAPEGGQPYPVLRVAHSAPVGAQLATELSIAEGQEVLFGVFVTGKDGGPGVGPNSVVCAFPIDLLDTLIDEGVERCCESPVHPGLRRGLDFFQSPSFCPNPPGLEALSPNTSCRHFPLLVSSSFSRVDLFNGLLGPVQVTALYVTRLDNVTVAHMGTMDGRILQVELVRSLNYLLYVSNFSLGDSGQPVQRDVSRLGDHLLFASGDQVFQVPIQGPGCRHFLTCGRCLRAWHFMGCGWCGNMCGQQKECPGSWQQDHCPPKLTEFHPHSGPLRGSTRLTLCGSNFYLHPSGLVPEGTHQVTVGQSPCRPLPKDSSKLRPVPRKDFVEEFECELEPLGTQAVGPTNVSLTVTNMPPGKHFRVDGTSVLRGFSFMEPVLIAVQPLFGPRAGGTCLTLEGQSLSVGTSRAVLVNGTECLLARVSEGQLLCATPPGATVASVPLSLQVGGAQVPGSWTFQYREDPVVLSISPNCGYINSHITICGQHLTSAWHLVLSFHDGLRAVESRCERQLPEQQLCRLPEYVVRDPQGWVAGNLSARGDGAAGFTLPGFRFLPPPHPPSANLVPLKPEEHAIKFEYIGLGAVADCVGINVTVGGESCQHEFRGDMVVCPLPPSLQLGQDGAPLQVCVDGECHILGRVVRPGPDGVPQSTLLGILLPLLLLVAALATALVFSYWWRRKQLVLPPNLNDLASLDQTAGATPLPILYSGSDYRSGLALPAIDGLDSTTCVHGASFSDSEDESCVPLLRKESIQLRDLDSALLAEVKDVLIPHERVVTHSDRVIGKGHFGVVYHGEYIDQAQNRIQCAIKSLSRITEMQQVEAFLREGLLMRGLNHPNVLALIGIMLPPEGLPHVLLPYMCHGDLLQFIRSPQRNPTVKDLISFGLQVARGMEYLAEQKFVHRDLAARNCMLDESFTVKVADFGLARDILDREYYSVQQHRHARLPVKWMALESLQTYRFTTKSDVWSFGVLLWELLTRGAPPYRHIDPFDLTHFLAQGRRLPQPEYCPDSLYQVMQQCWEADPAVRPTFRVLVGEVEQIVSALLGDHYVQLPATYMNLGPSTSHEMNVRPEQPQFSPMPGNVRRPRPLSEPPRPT
Test [13] has as its target T2, Dual specificity mitogen-activated protein kinase kinase 5 (Homo sapiens) (UniProt Q13163).
T2 sequence (whole entry): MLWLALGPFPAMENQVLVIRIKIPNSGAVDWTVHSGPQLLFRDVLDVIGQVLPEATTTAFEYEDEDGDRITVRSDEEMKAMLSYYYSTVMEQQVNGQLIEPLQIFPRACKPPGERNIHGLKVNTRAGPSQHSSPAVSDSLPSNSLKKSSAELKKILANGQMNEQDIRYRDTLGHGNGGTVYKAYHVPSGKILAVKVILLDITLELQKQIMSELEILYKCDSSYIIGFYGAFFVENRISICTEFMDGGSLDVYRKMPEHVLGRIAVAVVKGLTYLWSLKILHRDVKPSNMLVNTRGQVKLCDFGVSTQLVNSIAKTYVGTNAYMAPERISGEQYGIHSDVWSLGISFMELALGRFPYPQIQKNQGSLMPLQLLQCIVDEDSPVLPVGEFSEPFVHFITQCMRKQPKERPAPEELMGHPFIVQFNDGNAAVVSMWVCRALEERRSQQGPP
Description: Inhibition of human MEK5 (98 to 448 residues) expressed in mammalian expression system assessed as enzyme activity at 1 uM by KINOMEScan assay relative to control. On the set-up: scale not given: the % may be the effect or the level left. An outline of the steps:
(§1)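 In vitro ATP-site competition binding assay across a panel of 456 kinases, with compound tested at 1 and 10 μM.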

Test [14] addresses T3, Dual specificity mitogen-activated protein kinase kinase 4 (Homo sapiens) (UniProt P45985).
T3 sequence (whole entry): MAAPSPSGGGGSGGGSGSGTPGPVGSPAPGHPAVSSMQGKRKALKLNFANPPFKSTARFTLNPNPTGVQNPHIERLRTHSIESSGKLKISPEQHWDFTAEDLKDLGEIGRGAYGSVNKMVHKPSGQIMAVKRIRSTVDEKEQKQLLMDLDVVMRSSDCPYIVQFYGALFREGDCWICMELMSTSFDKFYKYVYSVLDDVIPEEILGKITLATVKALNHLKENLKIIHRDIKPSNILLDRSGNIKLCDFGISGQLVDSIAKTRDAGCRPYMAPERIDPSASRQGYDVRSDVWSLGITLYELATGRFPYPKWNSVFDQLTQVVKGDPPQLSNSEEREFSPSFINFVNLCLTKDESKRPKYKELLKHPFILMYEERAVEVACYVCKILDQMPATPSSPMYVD
Description: Inhibition of human MEK4 (84 to 399 residues) expressed in mammalian expression system assessed as enzyme activity at 1 uM by KINOMEScan assay relative to control. Details: scale not given: the % may be the effect or the level left. An outline of the steps:
as §1

Test [15] deals with Vascular endothelial growth factor receptor 1 (Homo sapiens) (UniProt P17948). Description: Inhibition of human FLT1 (781 to 1239 residues) expressed in bacterial expression system assessed as enzyme activity at 10 uM by KINOMEScan assay relative to control. Details: scale not given: the % may be the effect or the level left. An outline of the steps: as §1
Chain of Vascular endothelial growth factor receptor 1 (Homo sapiens) (P17948 whole entry, the tested form may be a part): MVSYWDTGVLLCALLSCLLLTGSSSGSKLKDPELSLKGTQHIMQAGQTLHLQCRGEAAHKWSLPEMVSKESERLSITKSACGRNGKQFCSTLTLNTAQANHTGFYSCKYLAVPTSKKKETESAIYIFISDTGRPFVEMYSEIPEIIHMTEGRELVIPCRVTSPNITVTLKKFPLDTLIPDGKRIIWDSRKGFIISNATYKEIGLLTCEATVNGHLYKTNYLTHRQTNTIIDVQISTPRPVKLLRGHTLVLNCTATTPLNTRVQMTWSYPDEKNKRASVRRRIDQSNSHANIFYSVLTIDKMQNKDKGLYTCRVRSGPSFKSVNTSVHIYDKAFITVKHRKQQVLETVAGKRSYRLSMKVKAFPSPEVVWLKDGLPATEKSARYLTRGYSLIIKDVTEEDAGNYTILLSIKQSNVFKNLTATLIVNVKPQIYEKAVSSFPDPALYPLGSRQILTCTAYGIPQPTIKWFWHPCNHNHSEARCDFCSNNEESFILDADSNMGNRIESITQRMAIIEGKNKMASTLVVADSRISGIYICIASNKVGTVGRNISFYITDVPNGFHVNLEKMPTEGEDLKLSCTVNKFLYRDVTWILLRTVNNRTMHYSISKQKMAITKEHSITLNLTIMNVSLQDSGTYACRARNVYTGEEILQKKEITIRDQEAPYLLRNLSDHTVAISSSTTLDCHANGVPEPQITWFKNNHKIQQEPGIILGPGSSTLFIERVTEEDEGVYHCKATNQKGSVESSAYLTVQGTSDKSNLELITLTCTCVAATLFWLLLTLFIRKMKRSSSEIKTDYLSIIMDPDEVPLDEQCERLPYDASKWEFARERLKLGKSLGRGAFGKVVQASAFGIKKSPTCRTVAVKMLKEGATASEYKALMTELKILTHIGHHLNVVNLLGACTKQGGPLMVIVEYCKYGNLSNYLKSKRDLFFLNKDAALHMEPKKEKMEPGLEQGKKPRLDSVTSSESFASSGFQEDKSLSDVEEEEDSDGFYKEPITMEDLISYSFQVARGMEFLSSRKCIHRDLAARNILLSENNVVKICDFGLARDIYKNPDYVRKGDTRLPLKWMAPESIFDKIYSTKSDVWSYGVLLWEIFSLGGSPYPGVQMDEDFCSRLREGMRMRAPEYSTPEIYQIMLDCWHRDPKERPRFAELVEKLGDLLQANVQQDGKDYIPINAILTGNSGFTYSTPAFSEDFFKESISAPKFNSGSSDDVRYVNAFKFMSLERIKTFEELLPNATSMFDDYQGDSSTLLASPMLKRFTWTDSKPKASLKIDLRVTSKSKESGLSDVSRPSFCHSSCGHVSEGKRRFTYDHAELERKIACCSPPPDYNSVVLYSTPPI
In test [16] the target is Ribosomal protein S6 kinase alpha-6 (Homo sapiens) (UniProt Q9UK32). The test can be described thus: Inhibition of human RSK4 (1 to 397 residues) expressed in mammalian expression system assessed as enzyme activity at 10 uM by KINOMEScan assay relative to control. On the set-up: scale not given: the % may be the effect or the level left. An outline of the steps: as §1
Chain of Ribosomal protein S6 kinase alpha-6 (Homo sapiens) (Q9UK32 whole entry, the tested form may be a part): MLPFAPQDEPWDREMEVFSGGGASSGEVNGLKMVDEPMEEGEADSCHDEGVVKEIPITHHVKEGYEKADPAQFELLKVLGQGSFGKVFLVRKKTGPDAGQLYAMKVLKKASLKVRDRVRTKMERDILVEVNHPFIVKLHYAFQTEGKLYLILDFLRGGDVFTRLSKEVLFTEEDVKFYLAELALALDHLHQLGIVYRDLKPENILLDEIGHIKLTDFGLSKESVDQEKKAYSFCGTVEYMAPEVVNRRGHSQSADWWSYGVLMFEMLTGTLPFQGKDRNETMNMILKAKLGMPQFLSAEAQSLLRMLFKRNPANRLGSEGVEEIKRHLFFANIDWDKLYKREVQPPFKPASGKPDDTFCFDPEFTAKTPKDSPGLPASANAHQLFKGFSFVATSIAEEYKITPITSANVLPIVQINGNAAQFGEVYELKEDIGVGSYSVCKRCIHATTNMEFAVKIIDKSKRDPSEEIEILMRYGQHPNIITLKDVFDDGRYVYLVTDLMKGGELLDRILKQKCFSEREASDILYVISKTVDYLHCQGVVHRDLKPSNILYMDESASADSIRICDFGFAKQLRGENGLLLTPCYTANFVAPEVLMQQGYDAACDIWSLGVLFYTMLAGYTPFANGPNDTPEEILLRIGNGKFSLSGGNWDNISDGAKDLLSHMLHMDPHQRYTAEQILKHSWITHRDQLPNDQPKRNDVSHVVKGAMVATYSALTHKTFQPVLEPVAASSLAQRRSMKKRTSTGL

Calls of active or inactive are those of the source. No cut-off for these calls is given here.

Chain of Thymidylate kinase (Homo sapiens) (P23919 whole entry): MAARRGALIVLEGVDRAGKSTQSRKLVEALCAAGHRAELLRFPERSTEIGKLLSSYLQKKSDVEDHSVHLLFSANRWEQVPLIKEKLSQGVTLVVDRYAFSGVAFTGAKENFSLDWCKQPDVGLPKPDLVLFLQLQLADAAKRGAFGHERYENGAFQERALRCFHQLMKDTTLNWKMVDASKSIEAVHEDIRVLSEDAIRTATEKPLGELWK
Chain of Importin subunit beta-1 (Homo sapiens) (Q14974 whole entry): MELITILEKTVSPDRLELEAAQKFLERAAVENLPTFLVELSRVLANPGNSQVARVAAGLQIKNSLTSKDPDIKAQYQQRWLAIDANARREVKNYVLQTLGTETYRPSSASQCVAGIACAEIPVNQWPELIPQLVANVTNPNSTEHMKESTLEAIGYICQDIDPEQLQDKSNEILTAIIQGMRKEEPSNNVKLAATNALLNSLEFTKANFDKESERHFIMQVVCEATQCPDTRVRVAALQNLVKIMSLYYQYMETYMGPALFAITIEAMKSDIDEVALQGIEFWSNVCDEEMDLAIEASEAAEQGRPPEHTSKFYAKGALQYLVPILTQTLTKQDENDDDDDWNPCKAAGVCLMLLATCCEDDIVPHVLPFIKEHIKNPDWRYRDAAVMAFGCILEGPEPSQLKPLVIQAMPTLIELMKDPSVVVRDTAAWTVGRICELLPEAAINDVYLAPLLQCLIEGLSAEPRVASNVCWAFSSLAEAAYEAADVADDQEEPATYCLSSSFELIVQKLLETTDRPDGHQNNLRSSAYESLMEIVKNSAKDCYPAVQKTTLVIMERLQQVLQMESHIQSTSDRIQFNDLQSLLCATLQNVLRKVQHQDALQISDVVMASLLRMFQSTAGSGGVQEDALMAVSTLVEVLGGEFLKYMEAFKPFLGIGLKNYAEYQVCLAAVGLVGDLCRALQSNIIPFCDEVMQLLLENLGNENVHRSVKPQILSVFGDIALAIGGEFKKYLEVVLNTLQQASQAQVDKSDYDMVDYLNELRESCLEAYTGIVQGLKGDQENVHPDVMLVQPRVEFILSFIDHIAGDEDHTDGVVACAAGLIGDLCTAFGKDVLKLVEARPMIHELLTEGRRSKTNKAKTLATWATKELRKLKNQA
Chain of Serine/threonine-protein phosphatase PP1-alpha catalytic subunit (Homo sapiens) (P62136 whole entry): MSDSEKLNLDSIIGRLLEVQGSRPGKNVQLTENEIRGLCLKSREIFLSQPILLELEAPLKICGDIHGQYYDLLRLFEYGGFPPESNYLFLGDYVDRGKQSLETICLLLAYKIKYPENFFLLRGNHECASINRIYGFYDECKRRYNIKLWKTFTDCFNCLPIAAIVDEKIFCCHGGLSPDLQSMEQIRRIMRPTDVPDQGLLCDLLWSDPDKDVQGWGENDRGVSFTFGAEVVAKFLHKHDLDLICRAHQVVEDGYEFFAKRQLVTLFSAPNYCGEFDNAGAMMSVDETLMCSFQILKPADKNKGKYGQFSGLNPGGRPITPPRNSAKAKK

With `C=CC(=O)Nc1ccccc1Nc1nc(Nc2ccc(N3CCN(CCOCCOCCOCCNC(=O)CCCC[C@@H]4SC[C@@H]5NC(=O)N[C@@H]54)CC3)cc2)ncc1Cl`, the outcome in test [1], in test [2], in [3], in test [4], in test [5] and in test [6] was Active. The result (in [7]; in [8]; in [9]; in [10]; on Agrin (Homo sapiens)) was Active.

Regarding `C=CC(=O)Nc1ccccc1Oc1nc(Nc2cnn(CCOC)c2)ncc1Cl`, the inhibition – broadly, the drop in the measured response relative to a control, in per cent – was -7.4% in [11] and -4.2% in test [12].

Turning to `COc1cc(O)c2c(c1)/C=C/C[C@H](O)[C@H](O)C(=O)/C=C\C[C@H](C)OC2=O`, the Activity in test [13] came to 0.2%; in test [14], 19%; in [15] it was 0.5%; in test [16], 3%.
